Measured values reported in ChEMBL document CHEMBL2413060, “Synthesis, biological evaluation and molecular docking studies of some pyrimidine derivatives” (2013).

How the values were obtained:
Format in all cases: functional
K562 = assay: Cytotoxicity against human K562 cells
Candida albicans = assay: Antifungal activity against Candida albicans ATCC 2091 assessed as diameter of inhibition zone at 1 mg/ml after 48 hrs by cup diffusion method (reference value: 22 mm); conditions: ATCC 2091, 48 h, read-out: DIZ
PC-3 [1] = assay: Cytotoxicity against human PC3 cells assessed as growth inhibition at 10 uM; conditions: read-out: GI
How it was run: (§1)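 Single-dose screen on human tumour cell lines. Growth of treated cells is expressed as percent of untreated growth, plotted as a mean graph, and reported as percent growth inhibition.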

NCI-H460 = assay: Cytotoxicity against human NCI-H460 cells
How it was run: (§2)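 Five-dose in vitro screen on the full sixty human tumour cell line panel. Three response parameters derived per cell line: GI50, TGI and LC50, given in μM.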

MOLT-4 = assay: Cytotoxicity against human MOLT4 cells; how it was run: as §2
HCC 2998 = assay: Cytotoxicity against human HCC2998 cells
ACHN [2] = assay: Cytotoxicity against human ACHN cells assessed as growth inhibition at 10 uM; conditions: read-out: GI
CAKI-1 = assay: Cytotoxicity against human Caki1 cells assessed as growth inhibition at 10 uM; conditions: read-out: GI
Hs-578T [3] = assay: Cytotoxicity against human Hs578T cells assessed as growth inhibition at 10 uM; conditions: read-out: GI
NCI/ADR-RES = assay: Cytotoxicity against human NCI/ADR-RES cells; how it was run: as §2
A549 = assay: Cytotoxicity against human A549/ATCC cells
HOP-92 [4] = assay: Cytotoxicity against human HOP92 cells assessed as growth inhibition at 10 uM; conditions: read-out: GI
A498 = assay: Cytotoxicity against human A498 cells
SNB-75 [5] = assay: Cytotoxicity against human SNB75 cells; how it was run: as §2
ACHN [6] = assay: Cytotoxicity against human ACHN cells
SNB-75 [7] = assay: Cytotoxicity against human SNB75 cells assessed as growth inhibition at 10 uM; conditions: read-out: GI; how it was run: as §1
PC-3 [8] = assay: Cytotoxicity against human PC3 cells; how it was run: as §2
DU-145 = assay: Cytotoxicity against human DU145 cells
UACC-62 [9] = assay: Cytotoxicity against human UACC62 cells assessed as growth inhibition at 10 uM; conditions: read-out: GI
How it was run: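 Single-dose screen in a sixty-cell human tumour line panel; percent growth of treated cells relative to untreated was read and reported as percentage growth inhibition, shown as a mean graph. Compounds meeting the threshold inhibition criteria went on to five-dose testing.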

SK-OV-3 = assay: Cytotoxicity against human SKOV3 cells; how it was run: as §2
RPMI-8226 [10] = assay: Cytotoxicity against human RPMI8226 cells assessed as growth inhibition at 10 uM; conditions: read-out: GI; how it was run: as §1
786-0 = assay: Cytotoxicity against human 786-0 cells
[11] = Cytotoxicity against human EKVX cells
U-251 = assay: Cytotoxicity against human U251 cells
How it was run: (§3)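 Five-dose in vitro screen across the full sixty-cell human tumour line panel. Three response parameters were derived from the dose-response data: GI50, TGI and LC50, expressed in μM/l.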

UO-31 = assay: Cytotoxicity against human UO31 cells; how it was run: as §3
T47D = assay: Cytotoxicity against human T47D cells assessed as growth inhibition at 10 uM; conditions: read-out: GI; how it was run: as §1
HCT-15 = assay: Cytotoxicity against human HCT15 cells
Hs-578T [12] = assay: Cytotoxicity against human Hs578T cells
IGROV-1 = assay: Cytotoxicity against human IGROV1 cells
SNB-19 = assay: Cytotoxicity against human SNB19 cells; how it was run: as §2
OVCAR-5 = assay: Cytotoxicity against human OVCAR5 cells; how it was run: as §2
HOP-62 = assay: Cytotoxicity against human HOP62 cells
MDA-MB-435 = assay: Cytotoxicity against human MDA-MB-435 cells; how it was run: as §2
RPMI-8226 [13] = assay: Cytotoxicity against human RPMI8226 cells; how it was run: as §2
Malme-3M = assay: Cytotoxicity against human MALME-3M cells
HOP-92 [14] = assay: Cytotoxicity against human HOP92 cells
LOX IMVI = assay: Cytotoxicity against human LOXIMVI cells
KM12 = assay: Cytotoxicity against human KM12 cells
NCI-H522 = assay: Cytotoxicity against human NCI-H522 cells; how it was run: as §2
UACC-62 [15] = assay: Cytotoxicity against human UACC62 cells; how it was run: as §3
[16] = read-out: LC50 (the source's name)

In the case of `N#Cc1c(-c2ccccc2)nc(SCC2CO2)nc1N1CCOCC1` (stereo not given), the GI50 (K562) is reported as > 100 µM, the TGI (K562) is reported as > 100 µM and the CC50 (K562; [16]) is reported as > 100 µM. For the same compound, the zone of inhibition at 1000 µg/mL (Candida albicans) was 22 mm, the inhibition of growth at 10 µM (PC-3 [1]) was 63.9% and the GI50 (NCI-H460) was 10.3 µM. The TGI (NCI-H460) was > 100 µM, the CC50 (NCI-H460; [16]) was > 100 µM and the GI50 (MOLT-4) was 28.9 µM. For the same compound, the TGI (MOLT-4) was > 100 µM, the CC50 (MOLT-4; [16]) was > 100 µM and the GI50 (HCC 2998) was 0.253 µM. For the same compound, the TGI (HCC 2998) was 18.2 µM, the CC50 (HCC 2998; [16]) was > 100 µM and the inhibition of growth at 10 µM (ACHN [2]) was 40.8%. For the same compound, the inhibition of growth at 10 µM (CAKI-1) was 61.4%, the inhibition of growth at 10 µM (Hs-578T [3]) was 50% and the GI50 (NCI/ADR-RES) was 11.8 µM. For the same compound, the TGI (NCI/ADR-RES) was > 100 µM, the CC50 (NCI/ADR-RES; [16]) was > 100 µM and the GI50 (A549) was 27.9 µM. For the same compound, the TGI (A549) was > 100 µM, the CC50 (A549; [16]) was > 100 µM and the inhibition of growth at 10 µM (HOP-92 [4]) was 81.7%. The GI50 (A498) was 1.06 µM, the TGI (A498) was 5.28 µM and the CC50 (A498; [16]) was > 100 µM. For the same compound, the GI50 (SNB-75 [5]) was 2.15 µM, the TGI (SNB-75 [5]) was 68.2 µM and the CC50 (SNB-75 [5]; [16]) was > 100 µM. The GI50 (ACHN [6]) was 3.23 µM, the TGI (ACHN [6]) was > 100 µM and the CC50 (ACHN [6]; [16]) was > 100 µM. For the same compound, the inhibition of growth at 10 µM (SNB-75 [7]) was 65.9%, the GI50 (PC-3 [8]) was 22.1 µM and the TGI (PC-3 [8]) was > 100 µM. For the same compound, the CC50 (PC-3 [8]; [16]) was > 100 µM, the GI50 (DU-145) was 13.4 µM and the TGI (DU-145) was > 100 µM. The CC50 (DU-145; [16]) was > 100 µM, the inhibition of growth at 10 µM (UACC-62 [9]) was 48.1% and the GI50 (SK-OV-3) was 14.1 µM. For the same compound, the TGI (SK-OV-3) was 75.2 µM, the CC50 (SK-OV-3; [16]) was > 100 µM and the inhibition of growth at 10 µM (RPMI-8226 [10]) was 52.1%. For the same compound, the GI50 (786-0) was 2.7 µM, the TGI (786-0) was 21.3 µM and the CC50 (786-0; [16]) was > 100 µM. The GI50 [11] was 3.65 µM, the TGI [11] was > 100 µM and the CC50 [11, 16] was > 100 µM. The GI50 (U-251) was 22.1 µM, the TGI (U-251) was > 100 µM and the CC50 (U-251; [16]) was > 100 µM. The GI50 (UO-31) was 7.57 µM, the TGI (UO-31) was > 100 µM and the CC50 (UO-31; [16]) was > 100 µM. For the same compound, the inhibition of growth at 10 µM (T47D) was 84.6%, the GI50 (HCT-15) was 4.06 µM and the TGI (HCT-15) was > 100 µM. For the same compound, the CC50 (HCT-15; [16]) was > 100 µM, the GI50 (Hs-578T [12]) was 1.15 µM and the TGI (Hs-578T [12]) was 6.09 µM. The CC50 (Hs-578T [12]; [16]) was > 100 µM, the GI50 (IGROV-1) was 1.79 µM and the TGI (IGROV-1) was 23.3 µM. For the same compound, the CC50 (IGROV-1; [16]) was > 100 µM, the GI50 (SNB-19) was 84.5 µM and the TGI (SNB-19) was > 100 µM. For the same compound, the CC50 (SNB-19; [16]) was > 100 µM, the GI50 (OVCAR-5) was 1.7 µM and the TGI (OVCAR-5) was > 100 µM. The CC50 (OVCAR-5; [16]) was > 100 µM, the GI50 (HOP-62) was 4.34 µM and the TGI (HOP-62) was 75.3 µM. The CC50 (HOP-62; [16]) was > 100 µM, the GI50 (MDA-MB-435) was 6.71 µM and the TGI (MDA-MB-435) was > 100 µM. The CC50 (MDA-MB-435; [16]) was > 100 µM, the GI50 (RPMI-8226 [13]) was 14.1 µM and the TGI (RPMI-8226 [13]) was 91.8 µM. For the same compound, the CC50 (RPMI-8226 [13]; [16]) was > 100 µM, the GI50 (Malme-3M) was 2.56 µM and the TGI (Malme-3M) was > 100 µM. The CC50 (Malme-3M; [16]) was > 100 µM, the GI50 (HOP-92 [14]) was 2.44 µM and the TGI (HOP-92 [14]) was 8.7 µM. The CC50 (HOP-92 [14]; [16]) was > 100 µM, the GI50 (LOX IMVI) was 6.48 µM and the TGI (LOX IMVI) was > 100 µM. For the same compound, the CC50 (LOX IMVI; [16]) was > 100 µM, the GI50 (KM12) was 27.1 µM and the TGI (KM12) was > 100 µM. The CC50 (KM12; [16]) was > 100 µM, the GI50 (NCI-H522) was 72.5 µM and the TGI (NCI-H522) was > 100 µM. For the same compound, the CC50 (NCI-H522; [16]) was > 100 µM, the GI50 (UACC-62 [15]) was 3.12 µM and the TGI (UACC-62 [15]) was 75.5 µM. The CC50 (UACC-62 [15]; [16]) was > 100 µM.
